Results taken from ChEMBL document CHEMBL4689842, “EUbOPEN Chemogenomics Library wave 1” (2021).

Tested on: Fibroblast
Assay: Multiplex assay against human fibroblast
Format: toxicity, cell-based
Outline: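 Imaging took place on a CQ1 microscope at 37°C and 5% CO2 once compound had been added to live cells stained at seeding with Hoechst33342, BioTracker Green Microtubule Cytoskeleton Dye, MitoTracker Red and Annexin V Alexa Fluor 680. CellPathfinder machine-learning gating classed cells as Hoechst high-intensity objects or normal cells, classed normal cells as having healthy, pyknosed or fragmented nuclei, and classed pyknosed cells as mitotic or apoptotic. Tubulin, mitochondrial-mass and membrane-permeability phenotypes are per cents of the healthy-nucleus cells.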

[1] = 12 h, 1 µM, compound concentration 1 uM, replicate 1
[2] = 12 h, 1 µM, compound concentration 1 uM, replicate 2
[3] = 12 h, 10 µM, compound concentration 10 uM, replicate 1
[4] = 12 h, 10 µM, compound concentration 10 uM, replicate 2
[5] = 24 h, 1 µM, compound concentration 1 uM, replicate 1
[6] = 24 h, 1 µM, compound concentration 1 uM, replicate 2
[7] = 24 h, 10 µM, compound concentration 10 uM, replicate 1
[8] = 24 h, 10 µM, compound concentration 10 uM, replicate 2
[9] = 48 h, 1 µM, compound concentration 1 uM, replicate 1
[10] = 48 h, 1 µM, compound concentration 1 uM, replicate 2
[11] = 48 h, 10 µM, compound concentration 10 uM, replicate 1
[12] = 48 h, 10 µM, compound concentration 10 uM, replicate 2

CN1CCC(=C2c3ccccc3CC(=O)c3sccc32)CC1.O=C(O)/C=C/C(=O)O [KETOTIFEN FUMARATE]
Population Apoptotic (%) [1]: 61% | Population Fragmented Nuclei (%) [1]: 26% | Population Healthy Nuclei (%) [1]: 41% | Population Hoechst High Intensity Objects (%) [1]: 12% | Population Membrane Permeable-Phenotype (%) [1]: 24% | Population Mitochondria Different-Phenotype (%) [1]: 3% | Population Mitotic Cells (%) [1]: 38% | Population Normal (%) [1]: 87% | Population Pyknosed Nuclei (%) [1]: 32% | Population Tubulin-Different-Phenotype (%) [1]: 37% | Total Cell Count [1]: 149 | Population Apoptotic (%) [2]: 75% | Population Fragmented Nuclei (%) [2]: 6% | Population Healthy Nuclei (%) [2]: 87% | Population Hoechst High Intensity Objects (%) [2]: 5% | Population Membrane Permeable-Phenotype (%) [2]: 10% | Population Mitochondria Different-Phenotype (%) [2]: 12% | Population Mitotic Cells (%) [2]: 25% | Population Normal (%) [2]: 94% | Population Pyknosed Nuclei (%) [2]: 6% | Population Tubulin-Different-Phenotype (%) [2]: 9% | Total Cell Count [2]: 56 | Population Apoptotic (%) [3]: 73% | Population Fragmented Nuclei (%) [3]: 21% | Population Healthy Nuclei (%) [3]: 51% | Population Hoechst High Intensity Objects (%) [3]: 16% | Population Membrane Permeable-Phenotype (%) [3]: 6% | Population Mitochondria Different-Phenotype (%) [3]: 23% | Population Mitotic Cells (%) [3]: 26% | Population Normal (%) [3]: 83% | Population Pyknosed Nuclei (%) [3]: 26% | Population Tubulin-Different-Phenotype (%) [3]: 84% | Total Cell Count [3]: 168 | Population Apoptotic (%) [4]: 33% | Population Fragmented Nuclei (%) [4]: 2% | Population Healthy Nuclei (%) [4]: 75% | Population Hoechst High Intensity Objects (%) [4]: 1% | Population Membrane Permeable-Phenotype (%) [4]: 15% | Population Mitochondria Different-Phenotype (%) [4]: 90% | Population Mitotic Cells (%) [4]: 66% | Population Normal (%) [4]: 98% | Population Pyknosed Nuclei (%) [4]: 22% | Population Tubulin-Different-Phenotype (%) [4]: 95% | Total Cell Count [4]: 67 | Population Apoptotic (%) [5]: 63% | Population Fragmented Nuclei (%) [5]: 25% | Population Healthy Nuclei (%) [5]: 45% | Population Hoechst High Intensity Objects (%) [5]: 12% | Population Membrane Permeable-Phenotype (%) [5]: 16% | Population Mitochondria Different-Phenotype (%) [5]: 6% | Population Mitotic Cells (%) [5]: 36% | Population Normal (%) [5]: 88% | Population Pyknosed Nuclei (%) [5]: 28% | Population Tubulin-Different-Phenotype (%) [5]: 38% | Total Cell Count [5]: 150 | Population Apoptotic (%) [6]: 100% | Population Fragmented Nuclei (%) [6]: 8% | Population Healthy Nuclei (%) [6]: 86% | Population Hoechst High Intensity Objects (%) [6]: 7% | Population Membrane Permeable-Phenotype (%) [6]: 9% | Population Mitochondria Different-Phenotype (%) [6]: 10% | Population Mitotic Cells (%) [6]: 0% | Population Normal (%) [6]: 92% | Population Pyknosed Nuclei (%) [6]: 5% | Population Tubulin-Different-Phenotype (%) [6]: 4% | Total Cell Count [6]: 64 | Population Apoptotic (%) [7]: 75% | Population Fragmented Nuclei (%) [7]: 33% | Population Healthy Nuclei (%) [7]: 51% | Population Hoechst High Intensity Objects (%) [7]: 16% | Population Membrane Permeable-Phenotype (%) [7]: 17% | Population Mitochondria Different-Phenotype (%) [7]: 28% | Population Mitotic Cells (%) [7]: 25% | Population Normal (%) [7]: 83% | Population Pyknosed Nuclei (%) [7]: 15% | Population Tubulin-Different-Phenotype (%) [7]: 83% | Total Cell Count [7]: 189 | Population Apoptotic (%) [8]: 59% | Population Fragmented Nuclei (%) [8]: 6% | Population Healthy Nuclei (%) [8]: 66% | Population Hoechst High Intensity Objects (%) [8]: 2% | Population Membrane Permeable-Phenotype (%) [8]: 22% | Population Mitochondria Different-Phenotype (%) [8]: 98% | Population Mitotic Cells (%) [8]: 40% | Population Normal (%) [8]: 97% | Population Pyknosed Nuclei (%) [8]: 27% | Population Tubulin-Different-Phenotype (%) [8]: 88% | Total Cell Count [8]: 80 | Population Apoptotic (%) [9]: 61% | Population Fragmented Nuclei (%) [9]: 34% | Population Healthy Nuclei (%) [9]: 52% | Population Hoechst High Intensity Objects (%) [9]: 16% | Population Membrane Permeable-Phenotype (%) [9]: 20% | Population Mitochondria Different-Phenotype (%) [9]: 2% | Population Mitotic Cells (%) [9]: 38% | Population Normal (%) [9]: 83% | Population Pyknosed Nuclei (%) [9]: 12% | Population Tubulin-Different-Phenotype (%) [9]: 34% | Total Cell Count [9]: 170 | Population Apoptotic (%) [10]: 40% | Population Fragmented Nuclei (%) [10]: 28% | Population Healthy Nuclei (%) [10]: 64% | Population Hoechst High Intensity Objects (%) [10]: 10% | Population Membrane Permeable-Phenotype (%) [10]: 18% | Population Mitochondria Different-Phenotype (%) [10]: 0% | Population Mitotic Cells (%) [10]: 60% | Population Normal (%) [10]: 89% | Population Pyknosed Nuclei (%) [10]: 6% | Population Tubulin-Different-Phenotype (%) [10]: 32% | Total Cell Count [10]: 86 | Population Apoptotic (%) [11]: 87% | Population Fragmented Nuclei (%) [11]: 41% | Population Healthy Nuclei (%) [11]: 53% | Population Hoechst High Intensity Objects (%) [11]: 31% | Population Membrane Permeable-Phenotype (%) [11]: 16% | Population Mitochondria Different-Phenotype (%) [11]: 9% | Population Mitotic Cells (%) [11]: 12% | Population Normal (%) [11]: 68% | Population Pyknosed Nuclei (%) [11]: 4% | Population Tubulin-Different-Phenotype (%) [11]: 68% | Total Cell Count [11]: 260 | Population Apoptotic (%) [12]: 0% | Population Fragmented Nuclei (%) [12]: 34% | Population Healthy Nuclei (%) [12]: 64% | Population Hoechst High Intensity Objects (%) [12]: 23% | Population Membrane Permeable-Phenotype (%) [12]: 13% | Population Mitochondria Different-Phenotype (%) [12]: 5% | Population Mitotic Cells (%) [12]: 100% | Population Normal (%) [12]: 76% | Population Pyknosed Nuclei (%) [12]: 1% | Population Tubulin-Different-Phenotype (%) [12]: 86% | Total Cell Count [12]: 176
